Experimental data reported in ChEMBL document CHEMBL1926568, “Synthesis, biological evaluation and mechanistic studies of totarol amino alcohol derivatives as potential antimalarial agents” (Bioorg Med Chem, 2012).
One block for each compound: values may come before it. Active and inactive are the calls of the source. The rule behind the calls is not given here.

What was measured:
Plasmodium falciparum [1] = test: Resistance index, ratio of IC50 for chloroquine-resistant Plasmodium falciparum K1 to IC50 for chloroquine-sensitive Plasmodium falciparum D10; assay type: functional
Procedure, shortened: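 Resistance index computed as IC50 (K1)/IC50 (D10), both from the pLDH assay, each run in duplicate on two separate occasions.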

[2] = Selectivity index, ratio of IC50 for CHO cells to IC50 for chloroquine-resistant Plasmodium falciparum K1; assay type: toxicity, cell-based; settings: hamster, CHO cells (cytotoxicity) versus Plasmodium falciparum K1; read-out: Ratio IC50
Plasmodium falciparum [3] = test: Antiplasmodial activity against chloroquine-resistant Plasmodium falciparum K1 after 48 hrs by lactate dehydrogenase assay; assay type: functional, organism-based; settings: K1, 48 h
Procedure, shortened: (§1)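 P. falciparum D10 (CQ-sensitive) and K1 (CQ-resistant) kept in continuous in vitro culture, synchronized with 5% D-sorbitol at ring stage when needed; growth read by parasite lactate dehydrogenase assay; each compound run in duplicate on two separate occasions.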

[4] = Selectivity index, ratio of IC50 for CHO cells to IC50 for chloroquine-sensitive Plasmodium falciparum D10; assay type: toxicity, cell-based; settings: hamster, CHO cells (cytotoxicity) versus Plasmodium falciparum D10; read-out: Ratio IC50
[5] = Cytotoxicity in un-parasitized erythrocytes assessed as morphological changes at 6.25 ug/ml after 48 hrs by phase contrast microscopy; assay type: cell-based; settings: erythrocyte
Procedure, shortened: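 Unparasitized erythrocytes (hematocrit 2%) held 48 h with 6.25 µg/ml compound (diluted from 100 µg/ml stocks), then fixed with 1% glutaraldehyde in paraformaldehyde; cell shape of 20 µl samples examined by phase-contrast light microscopy at ×1000.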

Plasmodium falciparum [6] = test: Antiplasmodial activity against Plasmodium falciparum schizonts assessed as change in parasitemia at IC50 concentration treated until all schizonts had burst and invasion was assumed to have occurred by Giemsa staining-based microscopy relative to control; assay type: functional
Plasmodium falciparum [7] = test: Antiplasmodial activity against Plasmodium falciparum schizonts assessed as parasitemia at IC50 concentration treated until all schizonts had burst and invasion was assumed to have occurred by Giemsa staining-based microscopy (reference value: 8.83%); assay type: functional
CHO = test: Cytotoxicity against CHO cells after 48 hrs by MTT assay; assay type: cell-based; settings: Cricetulus griseus
Procedure, shortened: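 CHO cells in DMEM:Ham's (1:1) with 10% heat-inactivated FCS and gentamicin, 37 °C, 5% CO2; 1×10^4 cells/well seeded 24 h, then serial dilutions from DMSO stocks (100–0.01 µg/ml) for 48 h, with medium and DMSO controls.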

Plasmodium falciparum [8] = test: Antiplasmodial activity against chloroquine-sensitive Plasmodium falciparum D10 after 48 hrs by lactate dehydrogenase assay; assay type: functional, organism-based; settings: D10, 48 h; procedure, shortened: as §1
Erythrocyte [9] = test: Induction of [3H]-chloroquine accumulation in erythrocytes infected with chloroquine-resistant Plasmodium falciparum K1 trophozoites at 5 uM pre-incubated for 15 mins before exposure to [3H]-chloroquine measured after 1 hr by liquid scintillation counting relative to control; assay type: functional
Procedure, shortened: (§2)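 Synchronized K1-infected erythrocytes at trophozoite stage (1% hematocrit, 5% parasitemia) preincubated with test compound 15 min at 37 °C, then 4 nM 3H-CQ for 1 h at 37 °C; cells spun through dibutylphthalate, pellet digested and counted by liquid scintillation; accumulation expressed relative to untreated control; verapamil 5 µM positive control.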

Erythrocyte [10] = test: Induction of [3H]-chloroquine accumulation in erythrocytes infected with chloroquine-resistant Plasmodium falciparum K1 trophozoites at 1 ug/ml pre-incubated for 15 mins before exposure to [3H]-chloroquine measured after 1 hr by liquid scintillation counting relative to control; assay type: functional, cell-based; procedure, shortened: as §2

SMILES: CC(C)NCC(O)COc1ccc2c(c1C(C)C)CC[C@H]1C(C)(C)CCC[C@]21C (stereo partly specified)
Ratio IC50 (Plasmodium falciparum [1]): 0.14 | selectivity ratio [2]: 8.7 | IC50 (Plasmodium falciparum [3]): 0.17 µM | selectivity ratio [4]: 1.2 | Activity [5]: Non-toxic | Activity (Plasmodium falciparum [6]): -3.4% | Activity (Plasmodium falciparum [7]): 5.43% | IC50 (CHO): 1.28 µM | IC50 (Plasmodium falciparum [8]): 1.05 µM

SMILES: CCN(CC)CC(O)COc1ccc2c(c1C(C)C)CC[C@H]1C(C)(C)CCC[C@]21C (stereo partly specified)
Ratio IC50 (Plasmodium falciparum [1]): 1.04 | selectivity ratio [2]: 12.2 | IC50 (Plasmodium falciparum [3]): 0.63 µM | selectivity ratio [4]: 12.7 | IC50 (CHO): 7.73 µM | IC50 (Plasmodium falciparum [8]): 0.61 µM

IC50 (Plasmodium falciparum [8]): > 100 µM
SMILES: c1ccc2c(OCC3CO3)cccc2c1 (stereo unspecified)

SMILES: CC(C)c1c(OCC(O)CNCc2ccccc2)ccc2c1CC[C@H]1C(C)(C)CCC[C@]21C (stereo partly specified)
Ratio IC50 (Plasmodium falciparum [1]): 0.1 | selectivity ratio [2]: 22.3 | IC50 (Plasmodium falciparum [3]): 0.65 µM | selectivity ratio [4]: 2.2 | Activity [5]: Non-toxic | Activity (Plasmodium falciparum [6]): -0.52% | Activity (Plasmodium falciparum [7]): 8.31% | IC50 (CHO): 14.4 µM | IC50 (Plasmodium falciparum [8]): 6.47 µM

SMILES: CC(C)c1c(OCC2CO2)ccc2c1CC[C@H]1C(C)(C)CCC[C@]21C (stereo partly specified)
Ratio IC50 (Plasmodium falciparum [1]): 1.36 | IC50 (Plasmodium falciparum [3]): 14 µM | IC50 (Plasmodium falciparum [8]): 10.3 µM

SMILES: CC(C)c1c(OCC(O)CN2CCN(c3ccccc3Cl)CC2)ccc2c1CC[C@H]1C(C)(C)CCC[C@]21C (single isomer, unassigned)
Ratio IC50 (Plasmodium falciparum [1]): 0.23 | selectivity ratio [2]: 207 | IC50 (Plasmodium falciparum [3]): 0.94 µM | selectivity ratio [4]: 57.3 | IC50 (CHO): 186 µM | IC50 (Plasmodium falciparum [8]): 3.25 µM

SMILES: CC(C)c1c(OCC(O)CN2C(=O)c3ccccc3C2=O)ccc2c1CC[C@H]1C(C)(C)CCC[C@]21C (stereo partly specified)
Ratio IC50 (Plasmodium falciparum [1]): 5.06 | IC50 (Plasmodium falciparum [3]): 48.3 µM | IC50 (Plasmodium falciparum [8]): 9.55 µM

SMILES: CN1CCN(CC(O)COc2ccc3ccccc3c2)CC1 (racemic)
Ratio IC50 (Plasmodium falciparum [1]): 0.19 | selectivity ratio [2]: 18.1 | IC50 (Plasmodium falciparum [3]): 8.21 µM | selectivity ratio [4]: 3.5 | IC50 (CHO): 149 µM | IC50 (Plasmodium falciparum [8]): 42.9 µM

SMILES: CCOc1ccccc1N1CCN(CC(O)COc2ccc3c(c2C(C)C)CC[C@H]2C(C)(C)CCC[C@]32C)CC1 (stereo partly specified)
Ratio IC50 (Plasmodium falciparum [1]): 0.62 | selectivity ratio [2]: 181 | IC50 (Plasmodium falciparum [3]): 1.01 µM | selectivity ratio [4]: 113 | IC50 (CHO): 183 µM | IC50 (Plasmodium falciparum [8]): 1.62 µM

IC50 (Plasmodium falciparum [8]): > 100 µM
SMILES: OC(COc1cccc2ccccc12)CN1CCN(c2ccccc2Cl)CC1 (racemic)

SMILES: c1ccc(OCC2CO2)cc1 (stereo unspecified)
IC50 (Plasmodium falciparum [8]): 77 µM

SMILES: OC(CNCc1ccccc1)COc1ccc2ccccc2c1 (racemic)
Ratio IC50 (Plasmodium falciparum [1]): 2 | selectivity ratio [2]: 9.1 | IC50 (Plasmodium falciparum [3]): 13.5 µM | selectivity ratio [4]: 18.2 | IC50 (CHO): 123 µM | IC50 (Plasmodium falciparum [8]): 6.77 µM

SMILES: CC(C)NCC(O)COc1cccc2ccccc12 (racemic) [PROPRANOLOL]
Activity (Plasmodium falciparum [6]): -3.48% | Activity (Plasmodium falciparum [7]): 5.35%

SMILES: Oc1ccccc1 [PHENOL]
IC50 (Plasmodium falciparum [8]): > 100 µM

SMILES: COc1ccc(CCN(C)CCCC(C#N)(c2ccc(OC)c(OC)c2)C(C)C)cc1OC (stereo unspecified)
fold change (FC) (Erythrocyte [9]): >3

SMILES: CC(C)c1c(OCC(O)CN2CCN(C)CC2)ccc2c1CC[C@H]1C(C)(C)CCC[C@]21C (stereo partly specified)
Ratio IC50 (Plasmodium falciparum [1]): 1.03 | selectivity ratio [2]: 2.7 | IC50 (Plasmodium falciparum [3]): 1.39 µM | selectivity ratio [4]: 2.7 | Activity [5]: Toxic | Activity (Erythrocyte [10]): Active | IC50 (CHO): 3.73 µM | IC50 (Plasmodium falciparum [8]): 1.36 µM

SMILES: CC(C)c1c(OCC(O)CN2CCN(c3ccccc3)CC2)ccc2c1CC[C@H]1C(C)(C)CCC[C@]21C (stereo partly specified)
Ratio IC50 (Plasmodium falciparum [1]): 0.71 | selectivity ratio [2]: 58.1 | IC50 (Plasmodium falciparum [3]): 1.81 µM | selectivity ratio [4]: 41.2 | IC50 (CHO): 105 µM | IC50 (Plasmodium falciparum [8]): 2.56 µM

SMILES: OC(CNCc1ccccc1)COc1cccc2ccccc12 (racemic)
Ratio IC50 (Plasmodium falciparum [1]): 0.14 | selectivity ratio [2]: 11.2 | IC50 (Plasmodium falciparum [3]): 0.73 µM | selectivity ratio [4]: 1.6 | Activity (Plasmodium falciparum [6]): 1.41% | Activity (Plasmodium falciparum [7]): 10.24% | IC50 (CHO): 8.27 µM | IC50 (Plasmodium falciparum [8]): 5.18 µM

SMILES: CC(C)c1c(OCC(O)CN2CCCCC2)ccc2c1CC[C@H]1C(C)(C)CCC[C@]21C (stereo partly specified)
Ratio IC50 (Plasmodium falciparum [1]): 0.7 | selectivity ratio [2]: 4 | IC50 (Plasmodium falciparum [3]): 0.75 µM | selectivity ratio [4]: 2.8 | IC50 (CHO): 2.99 µM | IC50 (Plasmodium falciparum [8]): 1.08 µM

SMILES: CN1CCN(CC(O)COc2cccc3ccccc23)CC1 (racemic)
Ratio IC50 (Plasmodium falciparum [1]): 0.17 | selectivity ratio [2]: 36.1 | IC50 (Plasmodium falciparum [3]): 7.23 µM | selectivity ratio [4]: 6.2 | IC50 (CHO): 261 µM | IC50 (Plasmodium falciparum [8]): 41.8 µM

SMILES: CC(C)c1c(OCC(O)CN2CCOCC2)ccc2c1CC[C@H]1C(C)(C)CCC[C@]21C (mixture of isomers)
Ratio IC50 (Plasmodium falciparum [1]): 0.27 | selectivity ratio [2]: 10 | IC50 (Plasmodium falciparum [3]): 0.56 µM | selectivity ratio [4]: 2.7 | IC50 (CHO): 5.61 µM | IC50 (Plasmodium falciparum [8]): 2.07 µM

SMILES: CC(C)c1c(O)ccc2c1CC[C@H]1C(C)(C)CCC[C@]21C [TOTAROL]
Ratio IC50 (Plasmodium falciparum [1]): 0.99 | selectivity ratio [2]: 14.6 | IC50 (Plasmodium falciparum [3]): 11.7 µM | selectivity ratio [4]: 14.5 | IC50 (CHO): 170 µM | IC50 (Plasmodium falciparum [8]): 11.8 µM

IC50 (Plasmodium falciparum [8]): 56.5 µM
SMILES: Oc1cccc2ccccc12 [1-NAPHTHOL]

IC50 (Plasmodium falciparum [8]): > 100 µM
SMILES: CN1CCN(CC(O)COc2ccccc2)CC1 (racemic)

SMILES: CC(C)c1c(OCC(O)CN2CCN(c3ccnc4cc(Cl)ccc34)CC2)ccc2c1CC[C@H]1C(C)(C)CCC[C@]21C (single isomer, unassigned)
Ratio IC50 (Plasmodium falciparum [1]): 0.64 | selectivity ratio [2]: > 100 | IC50 (Plasmodium falciparum [3]): 0.93 µM | selectivity ratio [4]: 67.3 | IC50 (CHO): 94.2 µM | IC50 (Plasmodium falciparum [8]): 1.42 µM

SMILES: Oc1ccc2ccccc2c1 [BETANAPHTHOL]
IC50 (Plasmodium falciparum [8]): > 100 µM
